# Measured values from PMC12464261 (Scientific Reports, 2025).
# Read-outs that look alike come from different tables or passages of the source.
# Legend:
# [1] = target: insulin-like growth factor 1 receptor (IGF-1R) (Homo sapiens, UniProt P08069); assay: IGF-1R binding assay; conditions: H19-7/IGF-1R cell line, [125I]-labeled IGF competition; Fig. 6E
# [2] = target: T1, insulin receptor isoform B (IR-B) (Homo sapiens, UniProt P06213); assay: Insulin receptor binding assay; conditions: CHO cell lysates, [125I]-labeled insulin competition; Fig. 6D
# Method in brief: (§1)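 CHO cells expressing insulin receptor isoforms A and B were grown in DMEM with 10% FBS and 1% penicillin-streptomycin, then serum-starved. Cell lysates were incubated with [125I]-insulin with or without excess unlabeled competitor. Bound and free tracer were separated by gel filtration and radioactivity was counted per fraction. IC50 values came from competitive binding curves.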
# animals = assay: In vivo immunogenicity studies in animals; conditions: no details given
# [3] = target: T1, insulin receptor isoform B (IR-B); assay: Insulin receptor phosphorylation assay; assay type: cell-based; conditions: CHO cells expressing insulin receptor; phospho-specific ELISA; Fig. 6B
# Method in brief: (§2)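 CHO cells expressing IR isoforms A and B were cultured in DMEM with 10% FBS and 1% penicillin-streptomycin, then serum-starved. Cells were exposed to insulin at 0.1, 1 or 10 nM for 5, 15 or 30 min. Lysates were applied to anti-phosphotyrosine-coated wells and detected with an HRP-conjugated secondary antibody. Receptor phosphorylation was quantified from absorbance.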
# [4] = target: T2, insulin receptor isoform A (IR-A) (Homo sapiens, UniProt P06213); assay: Insulin receptor binding assay; conditions: CHO cell lysates, [125I]-labeled insulin competition; Fig. 6C
# Method in brief: as §1
# type 1 diabetic rats = assay type: in vivo, NOD rats
# Method in brief: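 […]. […] Single dose: overnight fast, then tail-vein glucose by glucometer at 1, 2, 4 and 6 h. Multiple dose: daily injections, glucose at 2, 4 and 6 h post-injection. Triplicate measurements, means reported.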
# [5] = target: T2, insulin receptor isoform A (IR-A); assay: Insulin receptor phosphorylation assay; assay type: cell-based; conditions: CHO cells expressing insulin receptor; phospho-specific ELISA; Fig. 6A
# Method in brief: as §2
# [6] = Toxicokinetic / pharmacokinetic study of insulin injection in Beagle dogs; assay type: in vivo, Beagle dogs (Canis lupus familiaris); conditions: subcutaneous, across all doses (0.5, 1, 1.5 IU/kg vs Lantus 1.5 IU/kg), Fig. 5
# [7] = target: insulin lisargine (human); assay: crystal structure
# [8] = target: insulin lisargine (human); assay: crystal structure; remark: listed apart in the source
# T1 sequence (P06213 28-758 limits assumed): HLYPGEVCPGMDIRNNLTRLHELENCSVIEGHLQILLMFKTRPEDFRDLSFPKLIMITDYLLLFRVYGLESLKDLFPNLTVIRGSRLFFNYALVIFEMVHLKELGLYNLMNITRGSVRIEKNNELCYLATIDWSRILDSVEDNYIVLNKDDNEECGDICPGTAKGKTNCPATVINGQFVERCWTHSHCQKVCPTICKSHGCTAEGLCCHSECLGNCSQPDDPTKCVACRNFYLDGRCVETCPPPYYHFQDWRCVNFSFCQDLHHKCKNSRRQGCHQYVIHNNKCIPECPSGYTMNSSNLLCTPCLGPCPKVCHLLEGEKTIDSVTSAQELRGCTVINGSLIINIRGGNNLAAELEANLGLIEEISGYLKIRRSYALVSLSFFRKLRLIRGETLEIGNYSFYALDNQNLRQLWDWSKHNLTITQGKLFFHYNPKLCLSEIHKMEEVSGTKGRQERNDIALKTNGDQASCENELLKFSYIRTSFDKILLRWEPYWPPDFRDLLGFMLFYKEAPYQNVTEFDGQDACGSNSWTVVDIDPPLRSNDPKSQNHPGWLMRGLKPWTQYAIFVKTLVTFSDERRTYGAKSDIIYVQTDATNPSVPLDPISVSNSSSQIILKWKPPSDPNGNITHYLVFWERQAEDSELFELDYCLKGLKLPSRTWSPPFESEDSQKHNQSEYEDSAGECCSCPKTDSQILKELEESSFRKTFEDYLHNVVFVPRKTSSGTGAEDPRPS
# T1 sequence (P06213 763-1382 limits assumed): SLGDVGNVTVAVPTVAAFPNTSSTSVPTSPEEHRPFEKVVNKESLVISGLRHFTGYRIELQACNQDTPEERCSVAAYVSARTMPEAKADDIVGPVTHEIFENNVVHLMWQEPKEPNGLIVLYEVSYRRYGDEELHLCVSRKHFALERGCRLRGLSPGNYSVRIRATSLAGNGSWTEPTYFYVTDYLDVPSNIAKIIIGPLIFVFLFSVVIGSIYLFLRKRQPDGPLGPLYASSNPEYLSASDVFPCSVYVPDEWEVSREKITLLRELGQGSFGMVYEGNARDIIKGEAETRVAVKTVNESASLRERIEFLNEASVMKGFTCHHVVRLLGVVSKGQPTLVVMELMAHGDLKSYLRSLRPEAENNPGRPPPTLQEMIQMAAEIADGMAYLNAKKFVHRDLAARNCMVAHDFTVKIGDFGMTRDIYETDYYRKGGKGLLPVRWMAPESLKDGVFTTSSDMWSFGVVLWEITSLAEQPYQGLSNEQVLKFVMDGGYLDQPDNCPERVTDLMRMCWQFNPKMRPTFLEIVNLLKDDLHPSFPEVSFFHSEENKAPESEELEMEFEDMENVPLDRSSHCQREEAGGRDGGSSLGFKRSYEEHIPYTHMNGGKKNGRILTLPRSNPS
# T2 sequence (P06213 28-1370 isoform P06213-2 limits assumed): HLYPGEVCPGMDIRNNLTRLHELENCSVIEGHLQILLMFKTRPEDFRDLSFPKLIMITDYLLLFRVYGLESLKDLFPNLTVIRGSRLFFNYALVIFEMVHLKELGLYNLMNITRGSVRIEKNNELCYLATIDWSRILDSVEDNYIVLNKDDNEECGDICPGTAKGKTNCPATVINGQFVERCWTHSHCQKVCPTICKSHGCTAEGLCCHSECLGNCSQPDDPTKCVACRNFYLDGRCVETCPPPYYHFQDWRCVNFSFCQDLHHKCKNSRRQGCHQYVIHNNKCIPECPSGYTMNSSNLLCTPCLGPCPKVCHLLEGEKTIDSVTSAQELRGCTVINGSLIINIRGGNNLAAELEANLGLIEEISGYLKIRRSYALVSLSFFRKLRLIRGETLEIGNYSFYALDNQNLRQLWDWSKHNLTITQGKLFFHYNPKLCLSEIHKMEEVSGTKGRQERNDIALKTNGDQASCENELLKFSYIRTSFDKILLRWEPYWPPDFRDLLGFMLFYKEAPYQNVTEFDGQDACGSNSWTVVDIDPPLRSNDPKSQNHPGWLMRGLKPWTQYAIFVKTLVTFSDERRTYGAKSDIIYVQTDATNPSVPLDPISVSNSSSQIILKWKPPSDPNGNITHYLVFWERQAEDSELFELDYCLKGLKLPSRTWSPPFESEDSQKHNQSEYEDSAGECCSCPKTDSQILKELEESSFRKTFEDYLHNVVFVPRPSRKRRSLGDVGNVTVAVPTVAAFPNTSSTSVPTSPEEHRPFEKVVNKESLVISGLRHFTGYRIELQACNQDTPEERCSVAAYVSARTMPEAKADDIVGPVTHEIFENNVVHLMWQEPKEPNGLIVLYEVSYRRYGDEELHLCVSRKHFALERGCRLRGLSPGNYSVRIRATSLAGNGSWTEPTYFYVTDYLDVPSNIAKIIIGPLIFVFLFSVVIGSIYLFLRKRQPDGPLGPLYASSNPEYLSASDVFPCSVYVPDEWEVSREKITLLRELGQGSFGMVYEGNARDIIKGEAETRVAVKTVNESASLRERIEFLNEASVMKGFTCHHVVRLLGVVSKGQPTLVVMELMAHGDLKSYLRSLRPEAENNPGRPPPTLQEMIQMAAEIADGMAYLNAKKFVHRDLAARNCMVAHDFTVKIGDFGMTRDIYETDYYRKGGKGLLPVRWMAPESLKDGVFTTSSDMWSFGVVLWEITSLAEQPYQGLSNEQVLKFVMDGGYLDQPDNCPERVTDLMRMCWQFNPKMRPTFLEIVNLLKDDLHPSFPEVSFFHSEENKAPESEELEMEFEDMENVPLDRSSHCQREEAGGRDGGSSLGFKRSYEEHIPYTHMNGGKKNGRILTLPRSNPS
# T2 sequence (P06213 763-1382 limits assumed): as the sequence (P06213 763-1382 limits assumed) above
# Sequence of insulin-like growth factor 1 receptor (IGF-1R) (P08069 31-736 limits assumed): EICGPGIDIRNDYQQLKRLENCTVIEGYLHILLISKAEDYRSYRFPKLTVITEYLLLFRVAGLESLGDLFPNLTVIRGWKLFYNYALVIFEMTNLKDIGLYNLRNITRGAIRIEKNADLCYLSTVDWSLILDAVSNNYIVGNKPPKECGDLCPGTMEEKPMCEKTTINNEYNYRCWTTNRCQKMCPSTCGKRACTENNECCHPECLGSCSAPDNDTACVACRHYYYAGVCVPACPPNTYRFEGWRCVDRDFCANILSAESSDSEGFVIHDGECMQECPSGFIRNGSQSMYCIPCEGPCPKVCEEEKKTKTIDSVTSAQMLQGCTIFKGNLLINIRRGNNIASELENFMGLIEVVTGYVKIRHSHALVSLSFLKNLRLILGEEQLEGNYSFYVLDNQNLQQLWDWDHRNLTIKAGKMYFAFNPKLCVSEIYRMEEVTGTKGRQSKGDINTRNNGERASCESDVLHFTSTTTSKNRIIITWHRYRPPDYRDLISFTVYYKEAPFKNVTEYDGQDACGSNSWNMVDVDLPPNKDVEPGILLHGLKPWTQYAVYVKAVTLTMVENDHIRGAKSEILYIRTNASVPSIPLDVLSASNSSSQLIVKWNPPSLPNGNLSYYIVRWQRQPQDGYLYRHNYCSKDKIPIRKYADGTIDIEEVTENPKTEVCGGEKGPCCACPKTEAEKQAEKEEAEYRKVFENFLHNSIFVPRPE
# Sequence of insulin-like growth factor 1 receptor (IGF-1R) (P08069 741-1367 limits assumed): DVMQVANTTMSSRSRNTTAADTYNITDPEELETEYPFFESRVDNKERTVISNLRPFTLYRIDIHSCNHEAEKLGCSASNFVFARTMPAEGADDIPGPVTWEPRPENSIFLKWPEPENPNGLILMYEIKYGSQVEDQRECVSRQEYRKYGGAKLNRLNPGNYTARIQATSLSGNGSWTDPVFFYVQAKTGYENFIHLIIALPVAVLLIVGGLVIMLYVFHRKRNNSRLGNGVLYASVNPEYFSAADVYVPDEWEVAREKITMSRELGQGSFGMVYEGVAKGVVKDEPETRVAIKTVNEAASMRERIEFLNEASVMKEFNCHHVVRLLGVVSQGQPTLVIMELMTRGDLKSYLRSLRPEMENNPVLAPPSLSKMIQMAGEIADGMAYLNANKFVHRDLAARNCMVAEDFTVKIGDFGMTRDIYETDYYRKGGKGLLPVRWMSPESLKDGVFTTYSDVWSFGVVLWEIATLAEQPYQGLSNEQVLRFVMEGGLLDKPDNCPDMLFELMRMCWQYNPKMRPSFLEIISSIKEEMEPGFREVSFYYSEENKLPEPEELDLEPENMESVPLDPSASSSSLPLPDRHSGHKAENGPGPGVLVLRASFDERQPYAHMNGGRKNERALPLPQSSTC
Substance,IGF-1R binding affinity / IC50 compared with Lantus (insulin glargine) [1],binding affinity to IR-B compared with Lantus [2],immunogenicity in animals (animals),IR-B phosphorylation levels compared with Lantus [3],binding affinity to IR-A compared with Lantus [4],glucose-lowering effect compared with glargine (type 1 diabetic rats; 5 IU/kg (abstract)),"blood glucose levels compared with solvent control, multiple-dose (type 1 diabetic rats; daily administration, at 2, 4 and 6 h post-administration, Fig. 4B)","glucose-lowering effects compared with Aspart Insulin (type 1 diabetic rats; equivalent dose of 5 IU/kg, single-dose and multiple-dose studies)","time of most pronounced glucose-lowering effect, multiple-dose (type 1 diabetic rats; multiple-dose, 5 IU/kg group, Fig. 4B) [h]","time of peak glucose-lowering effect, multiple-dose (type 1 diabetic rats; multiple-dose, 10 IU/kg, Fig. 4B) [h]","blood glucose levels compared with solvent control, single-dose (type 1 diabetic rats; single dose (2.5, 5, 10 IU/kg), at 1, 2, 4 and 6 h post-administration, Fig. 4A)","time point of most pronounced glucose-lowering effect, single-dose (type 1 diabetic rats; single dose, Fig. 4A) [h]",IR-A phosphorylation levels compared with Lantus [5],plasma insulin concentrations compared with Lantus (insulin glargine) [6],stoichiometry N [7],stoichiometry N [8]
insulin lisargine,no significant differences in binding affinity or IC50 values,comparable binding affinities,favorable safety profile,no significant differences,comparable binding affinities,significantly outperformed glargine,significant reductions,comparable to the clinical drug Aspart Insulin,4,6,statistically significant reductions,4,no significant differences,no significant differences,,
insulin lisargine (ligand),,,,,,,,,,,,,,,6,2
